# The EternaBench riboswitch data
# System: MS2 coat protein
# Assay: apparent Kd, MS2 coat protein; higher = weaker binding; RNA-MaP array; FMN 200 µM where present
# Procedure, shortened: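 Two titrations, one without ligand and one with constant ligand, were run with SNAP-549-labelled MS2 coat protein from 0.7 or 1.5 nM, doubling to 3 µM. The targets were designs transcribed by stalled E. coli RNA polymerase on Illumina sequencing-chip clusters, in 100 mM Tris-HCl pH 7.5, 80 mM KCl, 4 mM MgCl2, BSA, DTT, yeast tRNA and Tween-20. The apparent Kd is the median of filtered per-cluster binding-curve fits, with green signal normalised to red-channel RNA signal and control-cluster median Fmax.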
# [1] = designed as: OFF switch for flavin mononucleotide, no ligand
# [2] = ligand present: flavin mononucleotide, designed as: OFF switch for flavin mononucleotide
# [3] = designed as: ON switch for flavin mononucleotide, no ligand
# [4] = ligand present: flavin mononucleotide, designed as: ON switch for flavin mononucleotide
Sequence,apparent Kd [1] [nM],apparent Kd [2] [nM],apparent Kd [3] [nM],apparent Kd [4] [nM]
CGAUAUACGAUGGACGGAAACGUACAUGAGGAUCACCCAUGUAGAAGGCGAUCCGCAACGCGGAUUGAGGAUAUAUACCACACA,23.8,23.3,–,–
AGUAGUUCAGGAUAUGAUGUAUGUUACAUGAGGAUCACCCAUGUAGGUCCUUGAAUUGUAUCAGAAGGGAAUAUCU,258,281,–,–
UGCGAACAGGCUAACAUGAGGAUCACCCAUGUGGACUCAUGGUAGGAUAUCGGGAAGGAGGAAACCGAGAAGGGCCGGUGAGCC,–,–,848,372
GCCUUAUCGGUCAGGAUAUACACCUGUUAGUUGUUGUAGAAGGGACAUGAGGAUCACCCAUGUACAUUACAUUG,23.1,40.1,–,–
GACACUAUGUUUGUCAGAUAGAGAGAGGAUAUGGGUCAUGAGACAUGAGGAUCACCCAUGUAUAAUCAGAAGGCUCGAGUACGA,–,–,19.1,13.7
GGGUCCAUCGGAGGAUAUCAUGUAAAUACAUGAGGAUCACCCAUGUCGAUGGAGACAUCGGAGAUUGAGAAGGCCGAUGUACCG,–,–,209,10.5
AUUGUGUGAGGAUAUUAGCAGUAGACGAAUGGAGUCGUGGCUGAGAAGGCACAUGAGGAUCACCCAUGUUCCUU,–,88.3,–,–
AGCUAGCUAGGAUAUGCGUAAAUGUCGAAAGACGUAUUGGGACAUGAGGAUCACCCAUGUAGAAGGAGCUAGCA,29.1,54.5,–,–
GCAUGCAAGUAGAAGGACAGAUAUUUUGAUACUGUAGGAUAUGCAGAAUCAUAUCCACAUGAUAACAUGAGGAUCACCCAUGUA,11.6,10,–,–
UCAAGUAUGUAGGAUAUGAUGUGAUUUUACAUAUCAGAAGGACGUACAUGAGGAUCACCCAUGUAACUUGCAUG,112,42.2,–,–
CGUGAAGGCUGGCCGAUAUAGUCGAGAAGGGUCCACAUGAGGAUCACCCAUGUGAGCCUUGGUGGACAGGAUAUCGAUGGCCGU,46.7,15.2,–,–
UGCCUUAGAGGAUAUACAUUGAAUUUGAUUCAUGUAAAACUACAUGAGGAUCACCCAUGUAGAAGGCUAGGGCU,19.1,37.1,–,–
GGAUAGGACAGAGGAUAUACGUGCUAGAGAUACUAGCAAAAUUUCGUCACAUGAGGAUCACCCAUGUAGAAGGCUGUCCUAUCG,5.02,7.65,–,–
AACCGCGACCGGCCUGGCACGUCGAGAAGGGUACGUGACUUGCUUUACAUGAGGAUCACCCAUGUACAGGAUAUCGAAUAGCCG,8.4,11,–,–
GAGUGGUAAAGAGGAUAUGCAUUGUUAUUAAAUGCAGAAGGUUUUAACAUGAGGAUCACCCAUGUAGGACUAUUCCUGUGUUUC,–,–,14.8,12.2
UUGGACGUCGCAGGAUAUGUAGGAUAUUCCUACAUGAGGAUCACCCAUGUUGACAUGGAAGAAGGACAGAAGGACGAUGUCCAU,–,–,693,9.15
GGUGCAUAUGAGAAGGUGAUCAUGAAACAUGAUCGAGGAUAUCAUGUAAACAUGAGGAUCACCCAUGUAUGGGAAUAUUGCACC,–,–,46.2,117
UGAUAGGACAGAGGAUAUGCGUGCUGGUGAUACUAGCAAAGUAUCGUGACAUGAGGAUCACCCAUGUAGAAGGCUGUCCUAUCU,28,68.4,–,–
GGGCCCGGAGGAUAUACAUGAGGAUCACCCAUGUAGGGUUUGGGUAUUCCCGGGCCCUGUAGAAGGCCGGGCCC,17.1,22.5,–,–
GGUACCUUCACAGGAUAUGCUAUCGUUUCGGUAGCAGAAGGGUGAUACAUGAGGAUCACCCAUGUGGUGCCAGGGCGUGAGCCC,–,–,842,329
GGCAAUAACGAGGAUAUCGUAUCGGAAACGAUACGAGAAGGUGUAACAUGAGGAUCACCCAUGUUCCUCAAGCC,37.9,37.2,–,–
AGUGUCAUCGAGAAGGCCUCAACAUGAGGAUCACCCAUGUUGUAAUAUGGGAGGAUAUCGAUGAUACAGCUACGUUUCGUAGCU,–,–,18.9,5.65
CCAUGGCUGUUAGGAUAUGUCUGACAAAGUCAGACAGAAGGGACAUGAGGAUCACCCAUGUGAAGAAAACCACAUUUGCCAUGG,7.74,7.72,–,–
GCCACGUCAGGAUAUCUGAUGUCUAACUUCGGUUAGACAUCAGAGAAGGGACAUGAGGAUCACCCAUGUGGCAA,264,177,–,–
GCACGGCAUGUAGGAUAUCGAGCUCAAAGAGCUCGAGAAGGACAUGAGGAUCACCCAUGUGCUCACAGACAGUGAGCGCUGUGC,25.1,91.5,–,–
AAUUAAUUAAUUAAUAUACAUGAGGAUCACCCAUGUAAGAUCAAGGAUAUCAGCUCGAUUAGAGCUGAGAAGGUGAUCACAUGU,–,–,357,501
AAGUUUUUACAAGGAUAUCAAUUUUAUCUUAAUUCAACAUGAGGAUCACCCAUGUAACAAUGGAGUGAGAAGGUGUAAUGGCUU,–,–,617,234
AUUACAUGAGGAUCACCCAUGUACAGAACGUUUCAUUACAGUGAGGAUAUACGAAAUGUAAAAGCGUAGAAGGCACUGGGUACA,–,–,29.5,22.2

Sequence,apparent Kd [1] [nM],apparent Kd [2] [nM],apparent Kd [3] [nM],apparent Kd [4] [nM]
AAACAUGUCCGAGGAUAUCUGAGAUCAUUUUCAAGAGAAGGCGGACAUGAGGAUCACCCAUGUCUCUCCUCAUCAACGCCAAAU,26.9,51.7,–,–
GUAGCUAUCGGAGGAUAUUCAUACCGUAAACGGACAUGAGGAUCACCCAUGUAGCGAAAGCCUUGGGAGAAGGCCGAUAGCUAC,–,–,942,88.8
UUGGACGUCGUAGGAUAUGUAGGAUGUUCCUACAUGAGGAUCACCCAUGUUGACAUGGAAGAAGGACAGAAGGACGAUGUCCAU,–,–,547,27
GUGCUCAUGUAAGGAUAUGCAGCCGUUUCGGCUGCAGAAGGUACUAUAAUACAUGAGGAUCACCCAUGUCUCUAUAAUUUGGUG,–,–,113,239
UGUUAUAGAGGAUAUGCGUGAAUAUAGAUUCAUGGAAAUUUACAUGAGGAUCACCCAUGUAGAAGGCUGUGAUU,14.4,15.3,–,–
UGUUCUAUGUAGAAGGCCCAUAUCUGUUCUUAGGGAGGAUAUACAUGAGGAUCACCCAUGUGUAGAGCUGGUGGACUGGUCAGC,15.4,35.5,–,–
UGUCUGAUCUAAUAACAUGAGGAUCACCCAUGUGUUCACAACUAGGAUAUCGAUUGUUAAGAAAUCGAGAAGGAGUAUACAUUA,44.8,50.8,–,–
UUAUUAUGUGUAGGAUAUGCAUAUUACUAUUAUGCAGAAGGACAUGAGGAUCACCCAUGUAUAUUAUUAUUAUAUAUUAUAUAU,14.9,22.4,–,–
UAUAUAUAGUAAGGAUAUGUAUUAAUAUUAUAAACAGAAGGUACUGACAUGAGGAUCACCCAUGUUUUAGUGUGGGCAUGUAGA,87.6,128,–,–
UCUGGUCGAGGAUAUAUAUGACGUGCUUCGGCACGAAGAUCACAUGAGGAUCACCCAUGUAGAAGGCGACCAGA,130,1160,–,–
AGAGUGUGAGGAUAUAUGGUGAAGAUGAAGGGAUAGAAGGAGUAGAAGGUACAUGAGGAUCACCCAUGUUAGGA,25.2,25.7,–,–
CAGAUAAAAGUGUGGUCCUCGACAUGAGGAUCACCCAUGUACGAGGAUAUGUAAUAUACGGUAUAGCAGAAGGCGUAUGGGUGU,37.7,36.2,–,–
AAAAAGGCAGGAUAUACAUGAGGAUCACCCAUGUUAAAAAAAAAAAAAAAAAAAAAGUGUAGAAGGGCCAAAAA,55.6,55,–,–
UGUUGUAUUACAGGAUAUCUAUUAUUUAUAUUUAGAGAAGGGUAUUCACAUGAGGAUCACCCAUGUAUAUACGAGGAAGUUGUG,–,–,52.1,54
GUCAGCUCGUCAGGAUAUACGUCACUGCUUCGGCAGUGUGGUAAGAUCACAUGAGGAUCACCCAUGUAGAAGGGACGAGCUGAA,11.8,209,–,–
CUUCUGUGAGGAUAUGUUAGCUCCCAGCAAGUCGCUGAGAGACAGAAGGCACAUGAGGAUCACCCAUGUGGGCG,35.1,177,–,–
AUGCUCAUAGGAUAUAGAUUGAUUCACAUGAGGAUCACCCAUGUAAACUCUACUUUUUAACUAGAAGGAUGUUUUU,24.7,23.5,–,–
AUUUAGUGAGGAUAUGUGGCUUCGAUCGUGAGAUCGAGGCUACAGAAGGCACAUGAGGAUCACCCAUGUUCCUC,37.6,498,–,–
AAAACUGGAGGAUAUACAUGAGGAUCACCCAUGUGUGGAUGAGCUGUGUCGGCGUCACGUAGAAGGCCACAAAA,40.5,47.5,–,–
GUGGUCAGACAUGAGGAUCACCCAUGUGGAAUAAAUAACAACUAGGAUAUGUAAUAUAGGAUAUAACAGAAGGAGUGAUUGGUG,–,–,168,138
CGUGCGUAUGUGAGGAUAUGCUGGUCCUUGGAUCGGCAGAAGGCACAUGAGGAUCACCCAUGUGGUGUCGUGCA,376,30.3,–,–
UAAUUACAUGAGGAUCACCCAUGUGAGGAUAUGUCCAUAUUCGGCAAAUCGGAUAUGGACAGAAGGCACACCGG,56.3,141,–,–
CGAAGUCCGUAGAAGGGUGACAUGAGGAUCACCCAUGUGCGAGCGGAUGGAGUCAGCGGCUCGCCACAGGAUAUACGGAGCACG,–,–,30.6,65.3
UGUCAUAUAUAGAAGGGUAGUAGGGAUUUACAUGAGGAUCACCCAUGUAUUAUAGGAUAUGUGUAUAGUUUUUAUUCAAGUUUA,24.7,18.8,–,–
AUAUAUCAUACAGGAUAUACAUGAGGAUCACCCAUGUGUUCUCCAUAAUUGACACCAAUUAUGCUGUAGAAGGGUAUGAUAUAU,22.3,151,–,–
GCCAAGCAAAAUAAAAUAAAUAAAACAUGAGGAUCACCCAUGUAGGAUAUGCUACACAAAGUGUAGCAGAAGGACAAGCUUGGC,14.6,19,–,–
GUAGCAUACCGAGGAUAUUCCCGGAAACGGAAAACAUGAGGAUCACCCAUGUGGCGAAAGCCUUGGGAGAAGGCGGAAUGCUAC,–,–,25.4,19.4
